Data set [1] has as its system Rattus norvegicus. Nature of the data set: Antiinflammatory activity in albino rat assessed as inhibition of carrageenan-induced paw edema at 0.029 mmol/kg, po after 2 hrs relative to control. The data set is classed as functional. The essentials:
(§1)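 Adult albino rats of either sex, 120–150 g, six per group. Compounds at 0.029 mmol/kg suspended in saline with a few drops of Tween 80 and given by oral stomach tube. After 1 h, 0.1 ml of freshly prepared 1% carrageenan in saline injected subplantar into the right hind paw. Paw thickness measured at 1–4 h; % edema inhibition versus control; mean ± SEM; ANOVA.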

Data set [2] concerns Rattus norvegicus. Put plainly: Antiinflammatory activity in albino rat assessed as inhibition of carrageenan-induced paw edema at 0.029 mmol/kg, po after 3 hrs relative to control. The data set is classed as functional. The essentials: as §1
For data set [3], the system named is Rattus norvegicus. Nature of the data set: Antiinflammatory activity in albino rat assessed as inhibition of carrageenan-induced paw edema at 0.029 mmol/kg, po after 4 hrs relative to control. Format: functional. The essentials:
as §1

Data set [4] deals with Rattus norvegicus. Put plainly: Antiinflammatory activity in albino rat assessed as inhibition of carrageenan-induced paw edema at 0.029 mmol/kg, po after 4 hrs relative to indomethacin. The data set is classed as functional. The essentials: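 Rat carrageenan paw edema: oral 0.029 mmol/kg in saline/Tween 80, 1 h before subplantar 0.1 ml 1% carrageenan into the right hind paw; six rats per group. Potency is % inhibition of the test compound divided by % inhibition of indomethacin at 4 h.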

For data set [5], the system named is Mus musculus. Put plainly: Analgesic activity in albino mouse assessed as decrease in acetic acid-induced writhing at 0.4 mg/kg, po administered 1 hr prior to acetic acid challenge. Format: functional. The gist of the method:
(§2)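 Albino mice of either sex, 18–22 g, six per group. Test agents suspended in saline with a few drops of Tween 80 and given by oral stomach tube; controls handled identically without drug. After 1 h, 0.3 ml of 1% acetic acid ip. Writhing contractions counted for 30 min, starting 5 min after injection. % protection versus control mean; mean ± SEM; one-way ANOVA with post hoc test.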

The test system of data set [6] is Mus musculus. Put plainly: Analgesic activity in albino mouse assessed as decrease in acetic acid-induced writhing at 10.86 mg/kg, po administered 1 hr prior to acetic acid challenge relative to control. Format: functional. The essentials: as §2
For data set [7], the system named is Mus musculus. Put plainly: Analgesic activity in albino mouse assessed as decrease in acetic acid-induced writhing at 0.8 mg/kg, po administered 1 hr prior to acetic acid challenge. The data set is classed as functional. The essentials: as §2
Data set [8] has as its system Mus musculus. Put plainly: Analgesic activity in albino mouse assessed as decrease in acetic acid-induced writhing at 1 mg/kg, po administered 1 hr prior to acetic acid challenge. Format: functional. The gist of the method:
as §2

The subject of data set [9] is Mus musculus. Nature of the data set: Analgesic activity in albino mouse assessed as decrease in acetic acid-induced writhing at 2 mg/kg, po administered 1 hr prior to acetic acid challenge. Format: functional. The gist of the method:
as §2

The subject of data set [10] is Mus musculus. Put plainly: Analgesic activity in albino mouse assessed as decrease in acetic acid-induced writhing at 4 mg/kg, po administered 1 hr prior to acetic acid challenge. The data set is classed as functional. The gist of the method:
as §2

Data set [11] deals with Mus musculus. Put plainly: Analgesic activity in albino mouse assessed as decrease in acetic acid-induced writhing at 8 mg/kg, po administered 1 hr prior to acetic acid challenge. Format: functional. The essentials:
as §2

In data set [12] the test system is Mus musculus. Nature of the data set: Analgesic activity in po dosed albino mouse assessed as decrease in acetic acid-induced writhing administered 1 hr prior to acetic acid challenge. Format: functional, organism-based. The essentials: as §2
The subject of data set [13] is Rattus norvegicus. Nature of the data set: Antiinflammatory activity in albino rat assessed as inhibition of carrageenan-induced paw edema at 0.029 mmol/kg, po after 1 hr relative to control. Format: functional. The gist of the method:
as §1

For data set [14], the system named is Mus musculus. Put plainly: Analgesic activity in albino mouse assessed as decrease in acetic acid-induced writhing at 10.39 mg/kg, po administered 1 hr prior to acetic acid challenge relative to control. The data set is classed as functional. The essentials:
as §2

Data set [15] deals with Rattus norvegicus. Nature of the data set: Gastrointestinal toxicity in albino rat assessed as ulcerogenic index at 0.029 mmol/kg, po after 5 hrs. The data set is classed as organism-based. To be noted: in vivo. The gist of the method: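 Adult albino rats of either sex (120–150 g), 6 per group, got the test compounds orally by stomach tube as a suspension in saline with a few drops of tween 80. They were the same rats used in the carrageenan paw-edema test. Stomachs were then opened along the great curvature and examined for lesions or bleeding. Ulceration was recorded as the number of rats with ulcers out of 6.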

The subject of data set [16] is Mus musculus. Nature of the data set: Analgesic activity in albino mouse assessed as decrease in acetic acid-induced writhing at 12.4 mg/kg, po administered 1 hr prior to acetic acid challenge relative to control. Format: functional. The essentials:
as §2

The test system of data set [17] is Mus musculus. Put plainly: Analgesic activity in albino mouse assessed as decrease in acetic acid-induced writhing at 8.04 mg/kg, po administered 1 hr prior to acetic acid challenge relative to control. The data set is classed as functional. The gist of the method:
as §2

For data set [18], the system named is Mus musculus. Put plainly: Analgesic activity in albino mouse assessed as decrease in acetic acid-induced writhing at 13 mg/kg, po administered 1 hr prior to acetic acid challenge relative to control. Format: functional. The essentials:
as §2

For data set [19], the system named is Rattus norvegicus. Nature of the data set: Antiinflammatory activity in albino rat assessed as inhibition of carrageenan-induced paw edema at 10 mg/kg, po. Format: functional. The gist of the method:
(§3)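 Rat carrageenan paw edema with oral dosing at 10, 15, 20 and 25 mg/kg, suspended in saline with Tween 80, 1 h before subplantar 0.1 ml 1% carrageenan into the right hind paw. % edema inhibition versus control at each dose; IC50 (mg/kg) derived from these four doses.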

For data set [20], the system named is Rattus norvegicus. Nature of the data set: Antiinflammatory activity in albino rat assessed as inhibition of carrageenan-induced paw edema at 15 mg/kg, po. The data set is classed as functional. The gist of the method:
as §3

The subject of data set [21] is Rattus norvegicus. Nature of the data set: Antiinflammatory activity in albino rat assessed as inhibition of carrageenan-induced paw edema at 20 mg/kg, po. Format: functional. The gist of the method:
as §3

Data set [22] has as its system Rattus norvegicus. Put plainly: Antiinflammatory activity in albino rat assessed as inhibition of carrageenan-induced paw edema at 25 mg/kg, po. The data set is classed as functional. The gist of the method:
as §3

For data set [23], the system named is Rattus norvegicus. Nature of the data set: Antiinflammatory activity in po dosed albino rat assessed as inhibition of carrageenan-induced paw edema. The data set is classed as functional, organism-based. The gist of the method: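 Adult albino rats of either sex, 120–150 g, groups of 6. Compound suspended in saline with a few drops of tween 80, given by oral stomach tube 1 h before subplantar injection of freshly prepared 1% carrageenan (0.1 ml) in saline into right hind paw. Paw thickness read at 1–4 h; % edema inhibition versus carrageenan control; mean ± SEM, one-way ANOVA with post hoc test.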

The subject of data set [24] is Mus musculus. Put plainly: Analgesic activity in albino mouse assessed as decrease in acetic acid-induced writhing at 11.66 mg/kg, po administered 1 hr prior to acetic acid challenge relative to control. Format: functional. The gist of the method: as §2
Data set [25] concerns Mus musculus. Nature of the data set: Analgesic activity in albino mouse assessed as decrease in acetic acid-induced writhing at 12.65 mg/kg, po administered 1 hr prior to acetic acid challenge relative to control. Format: functional. The gist of the method: as §2

Take `CCN1C(=S)N2CCCC2C2=C1NC(c1ccc(OC)c(O)c1)NC2=O` (stereo not given): the inhibition in vivo at 29 µmol/kg amounted to 9.12% in data set [1], 2.89% in [2], 3.09% in data set [3] and 22.4% in data set [13]. Further, in data set [4], the relative potency at 29 µmol/kg came to 0.11. The inhibition in vivo at 0.4 mg/kg in [5] came out at 53.6%. In addition, the inhibition in vivo at 10.86 mg/kg in [6] came out at 98.7%. The inhibition in vivo at 0.8 mg/kg in data set [7] amounted to 76%. Moreover, the inhibition in vivo at 1 mg/kg in data set [8] turned out to be 86.9%. Moreover, in data set [9], the inhibition in vivo at 2 mg/kg stood at 92%. In [10], the inhibition in vivo at 4 mg/kg was 95.3%. In data set [11], the inhibition in vivo at 8 mg/kg was found to be 97%. Besides, the IC50 in data set [12] turned out to be 0.359 mg/kg.

As to `CCN1C(=S)N2CCCC2C2=C1NC(c1ccc(OC)cc1)NC2=O` (stereo not given), the inhibition in vivo at 29 µmol/kg came out at 9.12% in data set [1], 10.8% in data set [2], 14.9% in data set [3] and 10.1% in data set [13]. In [4], the relative potency at 29 µmol/kg was 0.54. The inhibition in vivo at 10.39 mg/kg in [14] stood at 85%.

For `O=C1N(c2ccccc2)c2nc(-c3ccccc3)nc(N3CCOCC3)c2C2CCCN12` (stereo not given), the inhibition in vivo at 29 µmol/kg in data set [1] stood at 19%; in data set [2], 18.7%; in data set [3], 11.2%; in data set [13] it was 11.2%. Also, the relative potency at 29 µmol/kg in data set [4] came to 0.4. In addition, the UI result in data set [15] was “Non-toxic”. In [16], the inhibition in vivo at 12.4 mg/kg came to 67%.

For `CCN1C(=S)N2CCCC2c2c1ncn(CC)c2=N` (stereo not given), the inhibition in vivo at 29 µmol/kg in data set [1] came out at 11.6%; in data set [2], 10.8%; in data set [3], 9.91%; in [13] it was 11.6%. For the same compound, in [4], the relative potency at 29 µmol/kg turned out to be 0.36. Besides, the inhibition in vivo at 8.04 mg/kg in [17] was found to be 75.9%.

As for `N#Cc1cnn(-c2nc(-c3ccccc3)nc3c2C2CCCN2C(=O)N3c2ccccc2)c1N` (stereo not given), the inhibition in vivo at 29 µmol/kg in [1] was 9.92%; in [2] it was 9.37%; in data set [3], 6.82%; in [13] it was 12.3%. Besides, in data set [4], the relative potency at 29 µmol/kg is 0.24. Also, in data set [18], the inhibition in vivo at 13 mg/kg was determined as 76.8%.

On to `CCCNc1nc(-c2ccccc2)nc2c1C1CCCN1C(=O)N2c1ccccc1` (stereo not given), for which the inhibition in vivo at 29 µmol/kg in data set [1] stood at 25.6%; in data set [2], 30.9%; in data set [3], 36.6%; in data set [13], 13.5%. Moreover, the relative potency at 29 µmol/kg in [4] was 1.34. For the same compound, in [19], the inhibition in vivo at 10 mg/kg was 27.6%. Besides, in [20], the inhibition in vivo at 15 mg/kg amounted to 41.6%. Moreover, in [21], the inhibition in vivo at 20 mg/kg amounted to 63.3%. The inhibition in vivo at 25 mg/kg in data set [22] is 69%. Also, in data set [23], the IC50 is 16.5 mg/kg. Moreover, the inhibition in vivo at 11.66 mg/kg in [24] is 69.6%.

Take `Cc1cc(C)n(-c2nc(-c3ccccc3)nc3c2C2CCCN2C(=O)N3c2ccccc2)n1` (stereo not given): the inhibition in vivo at 29 µmol/kg came out at 20.7% in data set [1], 20.9% in data set [2], 17.4% in data set [3] and 17.9% in data set [13]. Moreover, the relative potency at 29 µmol/kg in [4] worked out at 0.63. Also, the inhibition in vivo at 12.65 mg/kg in [25] was found to be 76.6%.

These data come from ChEMBL document CHEMBL1155292, “Synthesis, analgesic and anti-inflammatory activities evaluation of some bi-, tri- and tetracyclic condensed pyrimidines” (Eur J Med Chem, 2009).
